We go through one compound from ChEMBL document CHEMBL1155241, “Investigation of N-aryl-3-alkylidenepyrrolinones as potential Niemann-Pick type C disease therapeutics” (2009).

SMILES strings stand for the structures. Active and inactive are the calls of the source. The calls are words filed in the database; no cut-off is given here.

A short description of test [1]: Inhibition of LDL endocytosis in wild type chinese hamster 25RA cells assessed as ratio of DiI-labeled LDL level in treated to untreated control at 10 uM after 35 mins by fluorimetry. It counts as functional, Cricetulus griseus. A digest of the protocol: (§1)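 CT60 or 25RA cells incubated with compound together with DiI-labeled LDL, either 35 min (short) or 18 h (long). Uptake quantified as DiI fluorescence intensity per cell area and normalized to the mean of solvent (DMSO)-treated samples.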

The nature of test [2]: Inhibition of LDL endocytosis in NPC1 deficient chinese hamster CT60 cells assessed as ratio of DiI-labeled LDL level in treated to untreated control at 10 uM after 18 hrs by fluorimetry. Type of test: functional, Cricetulus griseus. An outline of the steps:
as §1

The target in test [3] is T1, Sterol O-acyltransferase 1 (Cricetulus griseus) (UniProt Q60457).
T1 sequence (whole entry): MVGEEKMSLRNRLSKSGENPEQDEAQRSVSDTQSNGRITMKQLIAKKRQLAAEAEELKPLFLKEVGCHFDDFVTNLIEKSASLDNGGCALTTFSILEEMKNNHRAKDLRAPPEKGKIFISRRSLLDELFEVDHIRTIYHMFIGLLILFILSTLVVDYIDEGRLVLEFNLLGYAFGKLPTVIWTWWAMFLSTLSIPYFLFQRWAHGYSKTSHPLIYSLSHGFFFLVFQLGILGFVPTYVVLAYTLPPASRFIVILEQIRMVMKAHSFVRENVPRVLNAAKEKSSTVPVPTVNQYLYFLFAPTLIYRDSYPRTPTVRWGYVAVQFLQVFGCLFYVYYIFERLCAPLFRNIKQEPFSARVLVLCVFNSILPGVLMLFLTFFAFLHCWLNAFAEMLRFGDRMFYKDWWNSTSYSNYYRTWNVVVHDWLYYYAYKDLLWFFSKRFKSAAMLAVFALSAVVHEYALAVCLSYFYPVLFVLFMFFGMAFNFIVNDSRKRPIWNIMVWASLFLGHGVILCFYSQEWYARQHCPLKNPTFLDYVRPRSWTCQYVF
Kind of test: Increase in ACAT-induced cholesterol esterification in NPC1 deficient chinese hamster CT60 cells assessed as ratio of [14C]oleic acid incorporation in treated to untreated control at 10 uM. It counts as cell-based. An outline of the steps:
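CT60 cells treated 18 h at 10 µM. ACAT esterification measured as incorporation of [14C]-oleic acid into cholesteryl-[14C]-oleate, normalized to cellular protein. Expressed relative to solvent-treated controls.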

Test [4] is described as follows: Effect on cholesterol esters content in NPC1 deficient chinese hamster CT60 cells assessed as ratio of cholesteryl esters level in treated to untreated control at 10 uM by gas chromatography. It counts as functional, Cricetulus griseus. A digest of the protocol: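 CT60 cells exposed to 10 µM for 18 h alongside solvent (DMSO) controls. Total cellular cholesteryl ester measured by GC and expressed per µg cell protein. Reported relative to solvent-treated cells.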

For a further test, the system named is CT60. Kind of test: Increase in cholesterol efflux in NPC1 deficient chinese hamster CT60 cells at 10 uM after 18 hrs by [3H]cholesterol incorporation assay. Type of test: functional, cell-based. The note with it: Cricetulus griseus. A digest of the protocol:
(§2)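 Cells labeled 24 h with 1 µCi/ml [3H]-cholesterol, then incubated 18 h with 10 µM compound. Efflux went to serum acceptors. Efflux is supernatant radioactivity divided by supernatant plus cell-monolayer radioactivity, compared with solvent-treated control cells.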

The species named for test [5] is Cricetulus griseus. Kind of test: Increase in cholesterol efflux in wild type chinese hamster 25RA cells with SCAP gene gain of function mutation at 10 uM after 18 hrs by [3H]cholesterol incorporation assay. Type of test: functional. A digest of the protocol: as §2
The species entered for test [6] is Cricetulus griseus. Kind of test: Increase in cholesterol efflux in chinese hamster TRVb1 cells expressing human transferrin receptor at 10 uM after 18 hrs by [3H]cholesterol incorporation assay. It counts as functional. An outline of the steps:
as §2

Test [7] is described as follows: Reduction in cholesterol level in lysosomal storage organelles of NPC1 deficient chinese hamster CT43 cells at 10 uM by LSO compartment ratio assay. Type of test: functional, Cricetulus griseus. Further details: scale not given: the % may be the effect or the level left.
A short description of test [8]: Reduction in cholesterol level in lysosomal storage organelles of NPC1 deficient chinese hamster CT60 cells at 10 uM by LSO compartment ratio assay. It counts as functional, Cricetulus griseus. Also noted: scale not given: the % may be the effect or the level left.
Test [9] is described as follows: Inhibition of LDL endocytosis in NPC1 deficient chinese hamster CT60 cells assessed as ratio of DiI-labeled LDL level in treated to untreated control at 10 uM after 35 mins by fluorimetry. It counts as functional, Cricetulus griseus. A digest of the protocol: as §1
Test [10] is described as follows: Inhibition of LDL endocytosis in NPC1 deficient chinese hamster cells assessed as ratio of DiI-labeled LDL level in treated to untreated control at 10 uM after 18 hrs by fluorimetry.

As to `O=C(O)c1ccc(N2C(=O)/C(=C\c3ccc(-c4ccc(Br)cc4)o3)C=C2c2ccccc2)cc1`, the Ratio in test [1] was 1.16; in test [2] it was 0.59; in test [3], 1.49; in [4], 1.05; in [9] it was 0.93; in test [10], 0.67. Also, the outcome in the test with CT60, in the test listed under Cricetulus griseus [5] and in the test listed under Cricetulus griseus [6] was Active. The Activity amounted to 80% in test [7] and 30% in test [8].
